An excerpt weighted towards active compounds, which were near 2.6% of everything screened.
NR2E3 ag-1: activates human NR2E3 receptor; 360,000 tested, 0.35% active; Q9Y5X4; inhibition of corepressor binding, % at 3.98 µM; AID 602229; CHO-S Gal4-NCOR/VP16-NR2E3 two-hybrid, luciferase;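 active = inhibition above the mean of all tested compounds plus 3 SD, cut at about 70% in these data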;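 note: 0% = DMSO with NR2E3 transfected cells and 100% = cells lacking NR2E3 construct; higher means lower luciferase signal from less NR2E3 corepressor binding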
Target sequence (Q9Y5X4 whole entry, looked up, the tested form may be a part): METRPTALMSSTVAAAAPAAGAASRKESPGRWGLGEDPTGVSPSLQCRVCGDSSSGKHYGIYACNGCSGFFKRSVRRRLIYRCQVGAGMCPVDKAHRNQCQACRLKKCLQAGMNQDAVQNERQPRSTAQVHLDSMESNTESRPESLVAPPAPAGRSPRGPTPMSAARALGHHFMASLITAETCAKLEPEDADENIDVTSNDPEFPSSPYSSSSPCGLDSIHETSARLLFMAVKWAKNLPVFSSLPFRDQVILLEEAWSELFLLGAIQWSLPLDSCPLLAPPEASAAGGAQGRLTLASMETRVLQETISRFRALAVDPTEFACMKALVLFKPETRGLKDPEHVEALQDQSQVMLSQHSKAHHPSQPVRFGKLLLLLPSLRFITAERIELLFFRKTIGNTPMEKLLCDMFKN
rCAG RNA binder: binds r(CAG) RNA repeats | r(CAG) RNA repeat, TO-PRO-1 dye displacement fluorescence | 370,000 tested, 1.3% active | inhibition, % at 3 µM;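 active = inhibition above the plate cutoff, the mean of all test compounds on that plate plus 3 SD, cut at about 35% in these data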;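 note: 0% = DMSO alone and 100% = 100 µM mitoxantrone as full dye displacement; higher means more dye released from RNA so lower well fluorescence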
PG9 Ab binder: binds the HIV-1 gp120 antibody PG9 | TR-FRET gp120-PG9 antibody binding | inhibition, % at 6.7 µM | 360,000 tested, 0.43% active | AID 624416; in the data active = inhibition above about 8.5%
NR2E3 ag-2: activates human photoreceptor nuclear receptor NR2E3 | GST-NR2E3/biotin-RetCOR TR-FRET, 1536-well | inhibition of corepressor binding, % at 4.78 µM | 320,000 tested, 0.12% active;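 active = percent inhibition above the cutoff of mean plus 3 SD of all tested compounds, set per screening campaign, cut at about 20% in these data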;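 note: 0% = DMSO wells and 100% = biotin wells as full block of FRET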
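System: GST-NR2E3 and biotin-RetCOR proteins; probe or stimulus: 7 nM biotin-RetCOR; doses: compound at 4.8 µM, single dose; schedule: Compound–protein incubation for 5 h at 4 °C; detection: time-resolved FRET; read-out: percent inhibition; controls: biotin wells as high control, 0.6% DMSO wells as low control; format: 1536-well plates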
Rev-erbA mod: Rev-erb alpha (human) modulation; Rev-erbα–FITC-DNA binding, fluorescence polarization, 90 min; P20393; AID 1259318; activity, % at 10 µM; 370,000 tested, 0.79% active;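 active = activity above about 14%, limit read from the data; passing the limit was not always enough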;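 note: 0% = DMSO wells with 35 nM protein and 100% = DMSO wells with 750 nM protein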
NR2E3 ag confirm: confirmation of human NR2E3 agonists; shares compounds with NR2E3 ag-1; CHO-S mammalian two-hybrid NR2E3-NCOR, luciferase luminescence; inhibition, % at 3.98 µM; 2,300 tested, 51% active;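 active = average inhibition above a cutoff equal to the mean inhibition of all tested compounds plus one SD, cut at about 70% in these data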;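 note: 0% = DMSO in NR2E3 cells and 100% = DMSO in cells lacking NR2E3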
VP16 counter: reduces GAL4-VP16 reporter signal in NR2E3 counterscreen; shares compounds with NR2E3 ag-1; CHO-S GAL4-VP16 luciferase reporter, luminescence; inhibition, % at 3.98 µM; 2,300 tested, 29% active; AID 624379;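 active = mean inhibition above a cutoff equal to the average over all tested compounds plus one standard deviation, cut at about 70% in these data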;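 note: luciferase from a UAS reporter driven by GAL4-VP16 transactivation; 0% = DMSO with VP16-transfected cells and 100% = DMSO with cells lacking VP16; higher means less reporter light so more repression of VP16 activity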
Starred values were filed as active, the others as inactive; x = no result given; ! = not confirmed by another sample.

SMILES	NR2E3 ag-1	rCAG RNA binder	PG9 Ab binder	NR2E3 ag-2	Rev-erbA mod	NR2E3 ag confirm	VP16 counter
C[C@H](CCC(=O)O)[C@H]1CCC2C3C(CC[C@@]21C)[C@@]1(C)CC[C@@H](O)C[C@H]1C[C@H]3O (stereo not given in full)	x	x	x	x	-2	x	x
Cc1nc(-c2ccc(OCC(C)C)c(C#N)c2)sc1C(=O)O	x	x	x	x	-2	x	x
CC(=O)c1c(C)[nH]c(C(=O)OCC(=O)c2ccc(Br)cc2)c1C	57	5	-1	x	2	86*	56
O=C(C1CC1)N1CCC(c2nc(-c3ccc(S(=O)(=O)NCC4CCCO4)cc3)no2)CC1 (stereo not given)	50	-4	0	1	10	21	41
Nc1ccn([C@@H]2O[C@H](CNC(=O)[C@@H](Cc3cccnc3)NC=O)[C@@H](O)[C@H]2O)c(=O)n1	-10	1	-1	x	-4	x	x
CCOC(=O)CC(=O)CSc1nc2ccc(C)cc2cc1C#N	-128	22	-12	6	2	x	x
Clc1ccc2c(NCc3ccccc3)ccnc2c1	69	11	0	3	4	44	61
O=c1oc(-c2ccccc2)c(-c2ccccc2)c2ccccc12	15	2	1	x	-5	x	x
COc1ccc(NS(=O)(=O)c2ccc(N3CCCCC3)c(N)c2)cc1	92*	9	2	1	2	95*	86*
O=C(CCC(=O)N1CCN(c2ccc(Cl)c(Cl)c2)CC1)c1ccccc1	91*	-2	-1	1	3	96*	76*
CC(=O)c1sc(NC(=O)COc2ccccc2)nc1C	-68	-2	5	5	1	x	x
COc1cccc(CNC(=O)c2ccccc2N)c1	1	0	0	-1	-3	x	x
CC(C)c1[nH]nc2c1C(c1ccccc1)NC2=O (stereo not given)	x	1	-3	x	1	x	x
Cc1ccccc1N=Nc1c(C)[nH]n(C(N)=S)c1=O	58	8	-5	-5	-1	0	-7
C=Cc1ccc(Cn2nc(-c3ccc(C)cc3)ccc2=O)cc1	50	-6	-1	-6	4	87*	72*
COCCN1Cc2cc(C(=O)OC)c3c(c2C1=O)c1cc(OC)ccc1n3S(=O)(=O)c1ccc(F)cc1	x	8	1	x	-7	x	x
Cc1ccccc1S(=O)(=O)N(C)C[C@H]1OCc2cnnn2CCCC(=O)N([C@H](C)CO)C[C@@H]1C	x	1	-1	x	-2	x	x
Cc1cc(SCC(=O)c2cccs2)nc2c(C)cccc12	-16	2	2	2	3	x	x
c1ccc(CNc2ncnc3ccccc23)cc1	80*!	1	-2	0	-1	72*	71*
CCc1ccc(N=C2NC(=O)/C(=C/c3cc(OC)c(OC)c(OC)c3)S2)cc1	-6	23	1	2	0	x	x
CCCCCC(=O)N1C[C@H](O)[C@@H](n2cc(COC(=O)c3ccccc3)nn2)C[C@@H]1c1ccc(OC)cc1	-18	2	-2	x	-1	x	x
CC(Oc1ccc2c(-c3ccccc3)cc(=O)oc2c1)C(=O)N[C@H](Cc1c[nH]c2ccccc12)C(=O)O (stereo not given in full)	-1	31	-1	3	3	x	x
O=NN(CCc1ccncc1)c1ccc(OCc2ccccc2)cc1	86*	-8	0	0	-2	95*	85*
CCCS(=O)(=O)NC(=O)C1(C)CCN1C(=O)Cc1ccc(-c2ccccc2)cc1 (stereo not given)	8	21	0	x	-6	x	x
Cn1cccc1/C=N\NC(=O)Cc1ccc(Br)c2ccccc12	48	11	0	3	4	28	54
SMILES	NR2E3 ag-1	rCAG RNA binder	PG9 Ab binder	NR2E3 ag-2	Rev-erbA mod	NR2E3 ag confirm	VP16 counter
O=C1CCCCC(=O)[C@H](O)C[C@H](c2ccccc2)O1	-16	3	-3	x	2	x	x
CN(CC(=O)Nc1ccccc1Cl)C(=O)c1cccc(S(=O)(=O)N2CCN(Cc3ccccc3)CC2)c1	102*	0	0	1	-1	63	46
CCN(CC(=O)Nc1ccccc1C(F)(F)F)C(=O)c1ccc(N2CCCC2=O)cc1	3	-1	-1	1	3	x	x
Cc1ccc(C(=O)NCc2ccc3c(c2)OCO3)c(Cl)c1	3	0	1	x	-4	x	x
Nc1[nH]c(C(=O)c2ccccc2)c(-c2ccccc2Br)c1C(=O)c1ccccc1	-48	7	0	x	-5	x	x
Cc1nnc2ccc(Oc3ccc(-c4ccccc4)cc3)nn12	70	-2	-1	7	1	91*	73*
CNC(=S)N/N=C/c1cc(Br)cc(Br)c1O	89*	10	0	4	0	-16	-24
N#C/C(=N/Nc1ccc(OC(F)(F)F)cc1)C(N)=S	93*	15	-2	-1	0	93*	58
COc1cccc(C(C)(O)c2nc(-c3ccc(N(C)C)cc3)cs2)c1 (stereo not given)	73*	9	0	x	10	83*	60
O=c1cc(CSc2ccc(Cl)cc2)nc(-c2ccccn2)[nH]1	101*	1	-1	0	1	98*	60
O=C(Nc1ccncc1)c1cc(-c2ccccn2)nc2ccccc12	-3	1	0	-4	3	x	x
CCC(CC)CN1CCC(CN2C(=S)NC[C@@H]2Cc2ccccc2)CC1	x	2	0	x	3	x	x
COc1ccc(CCN(C)C(=O)Cc2ccc(-c3ccccc3)cc2)cc1OC	85*	-2	1	2	-9	85*	60
Cc1cc(-c2nnc(SCC(=O)Nc3ccccc3C(F)(F)F)o2)c(C)n1-c1ccccc1	50	-3	0	-1	5	29	-8
C=C1C(=O)C23C(O)C1CCC2C12CCCC(C)(COC(C)=O)C1C(O)C3(O)OC2 (stereo not given)	91*	3	1	x	7	-6	-34
C/C(=N\NC(=S)NC1CCCCC1)c1ccccc1	55	-2	0	-2	0	27	-43
Cc1ccc(CNS(=O)(=O)c2ccc3c(c2)NC(=O)C(C)S3)cc1 (stereo not given)	53	1	1	1	-1	46	46
CCCCNC(=O)c1onc(CSc2ccccc2)c1C(=O)O	-14	11	1	3	1	x	x
Nc1cc(S(=O)(=O)c2ccc(N3CCCCC3)c(N)c2)ccc1N1CCCCC1	94*	9	-4	x	1	95*	84*
COc1ccc(C(=O)O)cc1S(=O)(=O)Nc1ccc(N2CCCCC2)cc1	-16	2	-2	x	-3	x	x

Screening results: PubChem, several laboratories
